Measured values gathered from unrelated publications.
Target: Dual specificity protein kinase CLK2 (CLK2, Homo sapiens, UniProt P49760)

| Structure (SMILES) | test | setting | endpoint | value |
| --- | --- | --- | --- | --- |
| C[C@H]1CC[C@H](n2c3cnccc3c3cnc(Nc4ccc5c(n4)CCN(C(=O)CO)C5)nc32)CC1 | cell-free assay | 1 µM | remaining signal | 1% |
| CO[C@@H]1[C@H](N(C)C(=O)c2ccccc2)C[C@H]2O[C@]1(C)n1c3ccccc3c3c4c(c5c6ccccc6n2c5c31)C(=O)NC4 | enzyme activity, inhibitor | 1 µM | inhibition | 54% |
| C#Cc1cc(-c2cc(Nc3nc(N[C@@H](C)c4ccc(F)cn4)ncc3Cl)n[nH]2)ccc1C=O | enzyme activity, inhibitor | 0.2 µM | inhibition | 47.4% |
| CCCCC(=O)Nc1ccc(-c2ccc3ncn(CCC)c(=O)c3c2)cn1 | binding, competition with immobilised ligand | 0.5 µM | remaining binding | 100% |
| C=CC(=O)N1CCC[C@@H](n2nc(-c3ccc(Oc4ccccc4)cc3)c3c(N)ncnc32)C1 | enzyme activity, inhibitor | 1 µM | inhibition | 2% |
| CC(C)S(=O)(=O)c1ccc2nccc(Nc3ccc4sc(C5CCCC5)nc4c3)c2c1 | enzyme activity, inhibitor | 1 µM | activity vs control | 105% |
| Cc1ccc(NC(=O)c2ccnc(C(F)(F)F)c2)cc1-c1cc(OCCO)nc(N2CCOCC2)c1 | binding | 1 µM | remaining binding | 100% |
| Cc1cc(O)c(-c2ccc([C@@H](C)CN(C)C)cc2)c2c1[nH]c(=O)c1sccc12 | enzyme activity, inhibitor | 0.1 µM | inhibition | 8.32% |
| C1=C/COCc2cc(ccc2OCCN2CCCC2)Nc2nccc(n2)-c2cccc(c2)COC/1 | binding | 0.1 µM | remaining binding | 47% |
